One experiment deals with ERα + ERβ. The experiment is described as follows: HEK293 ERE-luciferase reporter assay, ERα + ERβ. Type of experiment: cell-based. The essentials:
(§1)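 HEK293 cells were batch-transfected per well with 2.5 ng of each ER (ERα alone or ERα + ERβ) plus 50 ng tk-ERE-luc. After 48 h expression, cells were exposed to ligands for 24 h and lysed. Firefly luciferase luminescence was measured and normalized to β-galactosidase luminescence in the same well.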

In experiment [1] the test system is PC3 cells. Description: MTT assay for cellular metabolic activity, PC3. Type of experiment: cell-based, human. Particulars: inhibition retained in the presence of ICI 182,780.
For a further experiment, the target named is ERα/β heterodimer (Homo sapiens, UniProt P03372+Q92731). Description: BRET assay, ERα/β heterodimerization in transfected HEK293 cells. The class given is cell-based. To be noted: 1 hour. The method, boiled down:
(§2)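 HEK293 cells batch-transfected in phenol red free DMEM + 5% SFS with fusion pairs: ERα-RLuc + ERα-YFP (α/α), RLuc-ERβ + YFP-ERβ (β/β) or ERα-RLuc + YFP-ERβ (α/β). RLuc-only cells were included for the correction factor. After 24 h, cells were trypsinized and replated at 10,000/well in PBS. Compound was applied for 1 h, then coelenterazine h was added. Emission was read at 470/530 nm; BRET ratio; triplicates; E2 positive, DMSO negative control.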

The target of experiment [2] is T1, ERβ (Homo sapiens, UniProt Q92731). Description: Fluorescence Polarization Competition Binding Assay, ERβ.
A further experiment addresses ERβ/β homodimer (Homo sapiens, UniProt Q92731). Description: BRET assay, ERβ/β homodimerization in transfected HEK293 cells. The class given is cell-based. Particulars: 100 μM purified compound. The essentials:
as §2

Experiment [3] has as its target T2, ERα (Homo sapiens, UniProt P03372). The experiment is described as follows: Fluorescence Polarization Competition Binding Assay, ERα. To be noted: read-out: Ki for binding to ERα; correlated from IC50, FP competition. The essentials:
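Competitive fluorescence polarization used purified ERα from a commercial kit. Compound was tenfold serially diluted in screening buffer (down to 10 pM final), DMSO below 1%. It was mixed with ERα (15 nM final) and Fluormone tracer (1 nM final). Incubation was 2 h in the dark at room temperature, then polarization was read in glass tubes.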

Another experiment has as its target T3, ERα/α homodimer (Homo sapiens, UniProt P03372).
T3 sequence (P03372 1-595) 1: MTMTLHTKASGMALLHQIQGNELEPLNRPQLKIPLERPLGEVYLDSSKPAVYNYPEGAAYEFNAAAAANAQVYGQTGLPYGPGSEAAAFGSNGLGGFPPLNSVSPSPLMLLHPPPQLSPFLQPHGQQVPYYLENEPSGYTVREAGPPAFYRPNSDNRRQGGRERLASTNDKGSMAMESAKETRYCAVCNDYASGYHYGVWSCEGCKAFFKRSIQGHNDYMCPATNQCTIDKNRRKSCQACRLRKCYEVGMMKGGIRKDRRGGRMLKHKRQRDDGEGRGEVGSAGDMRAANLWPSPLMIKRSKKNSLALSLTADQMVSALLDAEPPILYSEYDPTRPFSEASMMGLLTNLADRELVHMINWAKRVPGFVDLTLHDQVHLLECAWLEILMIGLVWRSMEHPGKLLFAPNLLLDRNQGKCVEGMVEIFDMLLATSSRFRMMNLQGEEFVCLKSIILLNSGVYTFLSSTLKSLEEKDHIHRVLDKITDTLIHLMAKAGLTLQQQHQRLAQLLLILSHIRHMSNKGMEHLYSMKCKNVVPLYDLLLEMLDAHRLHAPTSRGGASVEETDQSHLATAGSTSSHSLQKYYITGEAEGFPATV
T3 sequence (P03372 1-595) 2: T3 sequence (P03372 1-595) 1
The experiment is described as follows: BRET assay, ERα/α homodimerization in transfected HEK293 cells. The class given is cell-based. To be noted: 100 μM purified compound. The essentials:
as §2

The target in experiment [4] is T1, ERβ. Description: HEK293 ERE-luciferase reporter assay, ERβ alone. The class given is cell-based. To be noted: HEK293, 24 hours with ligand, 10 μM and 100 μM.
For experiment [5], the system named is HC11 cells. Description: MTT assay for cellular metabolic activity, HC11. Type of experiment: cell-based, mouse. To be noted: inhibition retained in the presence of ICI 182,780.
Experiment [6] deals with HC11 cells. To be noted: HC11, 10 μM synthetic compound, vs DMSO, p= 0.06.
The test system of experiment [7] is PC3 cells. To be noted: vs DMSO.
The target in experiment [8] is T2, ERα. Description: HEK293 ERE-luciferase reporter assay, ERα alone. To be noted: HEK293, 24 hours with ligand, 10 μM and 100 μM. Type of experiment: cell-based. The method, boiled down:
as §1

Read-outs that look alike come from different tables or passages of the source.

T1 sequence (Q92731 whole entry): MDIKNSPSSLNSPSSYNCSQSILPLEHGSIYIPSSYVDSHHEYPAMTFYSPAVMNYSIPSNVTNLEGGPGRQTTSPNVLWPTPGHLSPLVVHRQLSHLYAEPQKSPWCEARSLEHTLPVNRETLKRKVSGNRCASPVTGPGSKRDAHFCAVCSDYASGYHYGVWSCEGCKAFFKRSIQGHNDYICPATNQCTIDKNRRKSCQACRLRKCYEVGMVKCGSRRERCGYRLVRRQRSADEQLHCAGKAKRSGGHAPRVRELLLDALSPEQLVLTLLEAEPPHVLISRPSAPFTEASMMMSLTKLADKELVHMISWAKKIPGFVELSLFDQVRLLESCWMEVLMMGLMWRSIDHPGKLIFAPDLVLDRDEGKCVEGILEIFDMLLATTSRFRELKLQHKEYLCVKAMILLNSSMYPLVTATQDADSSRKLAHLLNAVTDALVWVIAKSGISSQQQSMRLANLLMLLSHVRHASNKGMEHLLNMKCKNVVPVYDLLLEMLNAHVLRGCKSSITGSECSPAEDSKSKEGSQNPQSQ
ERα/β heterodimer, sequence (Q92731 whole entry, one chain of several, the tested form may be a part): as the sequence (Q92731 whole entry) above
ERβ/β homodimer, sequence (Q92731 whole entry): as above
ERβ/β homodimer, sequence (Q92731 whole entry): as above

In the case of `C[C@]12CC[C@@H]3c4ccc(O)cc4C[C@@H](CCCCCCCCC[S+]([O-])CCCC(F)(F)C(F)(F)F)[C@H]3[C@@H]1CC[C@@H]2O` (stereo partly shown) [ICI 182,780, reference compound], the “effect on actinopolymorphol A-dependent reporter activity” value with ERα + ERβ (in the presence of ERα + ERβ, HEK293 ERE-luciferase) is “completely abrogated”.
For actinopolymorphol A, the “cell proliferation (MTT metabolic activity)” value in the experiment with PC3 cells [1] and with HC11 cells [5] was “inhibited” in each case. The “induction for ERα/β heterodimers (BRET ratio)” value at ERα/β heterodimer (10 μM purified compound) was found to be 3 fold. For the same compound, the “increase in ERα/β heterodimerization (BRET ratio)” value on ERα/β heterodimer (100 μM purified compound) is 5 fold. For the same compound, the “binding affinity for ERβ over ERα” value on ERβ [2] (FP competition binding, ERβ vs ERα) was around 2 fold. Besides, the Ki on ERβ [2] (read-out: Ki for binding to ERβ, correlated from IC50, FP competition) is 4.3 µM; at ERα [3], 6.2 µM. Moreover, in the experiment with ERα + ERβ (HEK293, 24 hours with ligand, 10 μM and 100 μM), the “transcriptional activity of ERα + ERβ (ERE-luciferase)” value was “found to activate”. Also, at ERβ/β homodimer, the “induction of ERβ/β homodimer (BRET ratio)” value was “less than 1.5 fold”. Also, at ERα/α homodimer, the “induction of ERα/α homodimer (BRET ratio)” value is “less than 1.5 fold”. The “transcriptional activity of ERβ alone (ERE-luciferase)” value at ERβ [4] is given as “found to activate”. Further, the cell number result in the experiment with HC11 cells [6] is “statistically non-significant decrease”; in the experiment on PC3 cells [7] (PC3, 10 μM synthetic compound, p= 0.03), “statistically significant decreases”; with PC3 cells [7] (PC3, 100 μM synthetic compound, p=0.002), “statistically significant decreases”. The “transcriptional activity of ERα alone (ERE-luciferase)” value at ERα [8] is “not able to activate”.

Values taken from paper PMC2934894 (Biochemical pharmacology, 2010).
